Experimental data published in ChEMBL document CHEMBL4190191, “Cyclic Diarylheptanoids from Corylus avellana Green Leafy Covers: Determination of Their Absolute Configurations and Evaluation of Their Antioxidant and Antimicrobial Activities” (J Nat Prod, 2017).
Calls of active or inactive are those of the source. The rule behind the calls is not given here.

Assays:
[1] = test system: Bacillus cereus; assay: Antimicrobial activity against Bacillus cereus DSM 4313 assessed as growth inhibition at 40 ug per disc after 24 to 48 hrs (reference value: 0 millimeter); type: functional; settings: read-out: DIZ
[2] = test system: Pseudomonas aeruginosa; assay: Antimicrobial activity against Pseudomonas aeruginosa DSM 50071 assessed as growth inhibition at 40 ug per disc after 24 to 48 hrs (reference value: 0 millimeter); type: functional; settings: read-out: DIZ
[3] = test system: Plasma; assay: Antioxidant activity in human plasma assessed as inhibition of H2O2-induced lipid peroxidation at 10 uM after 30 mins by TBARS assay relative to control; type: functional, cell-free
Summary of the method: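 Fresh plasma from medication-free donors was incubated for 30 min at 37 °C with compound (0.1–100 μM) plus 2 mM H2O2. Lipid peroxidation was quantified as TBARS. Data are from 5–9 independent experiments, as mean ± SD.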

[4] = test system: Staphylococcus aureus; assay: Antimicrobial activity against Staphylococcus aureus DSM 25923 assessed as growth inhibition at 40 ug per disc after 24 to 48 hrs (reference value: 0 millimeter); type: functional; settings: read-out: DIZ
[5] = test system: Bacillus cereus; assay: Antimicrobial activity against Bacillus cereus DSM 4384 assessed as growth inhibition at 40 ug per disc after 24 to 48 hrs (reference value: 0 millimeter); type: functional; settings: read-out: DIZ
[6] = test system: Escherichia coli; assay: Antimicrobial activity against Escherichia coli DSM 8579 assessed as growth inhibition at 40 ug per disc after 24 to 48 hrs (reference value: 0 millimeter); type: functional; settings: read-out: DIZ
[7] = test system: Plasma; assay: Antioxidant activity in human plasma assessed as inhibition of H2O2/Fe2+-induced lipid peroxidation at 10 uM after 30 mins by TBARS assay relative to control; type: functional, cell-free
Summary of the method: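 Human donor plasma was incubated for 30 min at 37 °C with compound at 10 μM plus 4.7 mM H2O2, 3.8 mM […] and 2.5 mM EDTA. Peroxidation was read as TBARS concentration.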

[8] = Cytotoxicity against human DeFew cells at 10 to 100 uM by MTT assay; type: cell-based
Summary of the method: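 DeFew human B-lymphoma cells were maintained in RPMI 1640 with 10% FBS, 1% penicillin/streptomycin and 2 mM L-glutamine, in humidified 5% CO2 at 37 °C. Cells were exposed to 10–100 μM, and viability was read by MTT.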

[9] = test system: A549; assay: Cytotoxicity against human A549 cells at 10 to 100 uM by MTT assay; type: cell-based; settings: a549, 100 µM
Summary of the method: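 A549 human lung adenocarcinoma cells were kept in DMEM with 10% FBS, 1% penicillin/streptomycin and 2 mM L-glutamine, at 37 °C under 5% CO2. Viability was measured by MTT assay after exposure to 10–100 μM.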

[10] = test system: Staphylococcus aureus; assay: Antimicrobial activity against Staphylococcus aureus DSM 25923 assessed as growth inhibition at 10 ug per disc after 24 to 48 hrs (reference value: 0 millimeter); type: functional; settings: read-out: DIZ
[11] = test system: Pseudomonas aeruginosa; assay: Antimicrobial activity against Pseudomonas aeruginosa DSM 50071 assessed as growth inhibition at 20 ug per disc after 24 to 48 hrs (reference value: 0 millimeter); type: functional; settings: read-out: DIZ
[12] = test system: Pseudomonas aeruginosa; assay: Antimicrobial activity against Pseudomonas aeruginosa DSM 50071 assessed as growth inhibition at 10 ug per disc after 24 to 48 hrs (reference value: 0 millimeter); type: functional; settings: read-out: DIZ
[13] = test system: Escherichia coli; assay: Antimicrobial activity against Escherichia coli DSM 8579 assessed as growth inhibition at 20 ug per disc after 24 to 48 hrs (reference value: 0 millimeter); type: functional; settings: read-out: DIZ
[14] = test system: Bacillus cereus; assay: Antimicrobial activity against Bacillus cereus DSM 4384 assessed as growth inhibition at 10 ug per disc after 24 to 48 hrs (reference value: 0 millimeter); type: functional; settings: read-out: DIZ
[15] = test system: Escherichia coli; assay: Antimicrobial activity against Escherichia coli DSM 8579 assessed as growth inhibition at 10 ug per disc after 24 to 48 hrs (reference value: 0 millimeter); type: functional; settings: read-out: DIZ
[16] = test system: Bacillus cereus; assay: Antimicrobial activity against Bacillus cereus DSM 4384 assessed as growth inhibition at 20 ug per disc after 24 to 48 hrs (reference value: 0 millimeter); type: functional; settings: read-out: DIZ
[17] = test system: Bacillus cereus; assay: Antimicrobial activity against Bacillus cereus DSM 4313 assessed as growth inhibition at 10 ug per disc after 24 to 48 hrs (reference value: 0 millimeter); type: functional; settings: read-out: DIZ
[18] = test system: Bacillus cereus; assay: Antimicrobial activity against Bacillus cereus DSM 4313 assessed as growth inhibition at 20 ug per disc after 24 to 48 hrs (reference value: 0 millimeter); type: functional; settings: read-out: DIZ
[19] = test system: Staphylococcus aureus; assay: Antimicrobial activity against Staphylococcus aureus DSM 25923 assessed as growth inhibition at 20 ug per disc after 24 to 48 hrs (reference value: 0 millimeter); type: functional; settings: read-out: DIZ
[20] = test system: Escherichia coli; assay: Antimicrobial activity against Escherichia coli DSM 8579 assessed per disc after 24 hrs by resazurin dye-based microtiter-plate assay; type: functional
Summary of the method: (§1)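 Resazurin microtiter-plate broth dilution. Samples in DMSO were twofold serially diluted in Mueller-Hinton broth with isosensitized broth and resazurin indicator. Bacteria were added to about 5 × 10^5 cfu/mL. Ciprofloxacin served as positive control and DMSO as negative control. Plates were run in triplicate at 37 °C for 24 h. MIC is the lowest concentration […].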

[21] = test system: Staphylococcus aureus; assay: Antimicrobial activity against Staphylococcus aureus DSM 25923 assessed per disc after 24 hrs by resazurin dye-based microtiter-plate assay; type: functional; summary of the method: as §1
[22] = test system: Bacillus cereus; assay: Antimicrobial activity against Bacillus cereus DSM 4384 assessed per disc after 24 hrs by resazurin dye-based microtiter-plate assay; type: functional; summary of the method: as §1
[23] = test system: Bacillus cereus; assay: Antimicrobial activity against Bacillus cereus DSM 4313 assessed per disc after 24 hrs by resazurin dye-based microtiter-plate assay; type: functional; summary of the method: as §1
[24] = test system: Pseudomonas aeruginosa; assay: Antimicrobial activity against Pseudomonas aeruginosa DSM 50071 assessed per disc after 24 hrs by resazurin dye-based microtiter-plate assay; type: functional; summary of the method: as §1

Row | SMILES | zone of inhibition at 40 µg/disc [1] [mm] | zone of inhibition at 40 µg/disc [2] [mm] | inhibition [3] | zone of inhibition at 40 µg/disc [4] [mm] | zone of inhibition at 40 µg/disc [5] [mm] | zone of inhibition at 40 µg/disc [6] [mm] | inhibition [7] | Activity [8] | Activity [9] | other results
1 | O=C(/C=C/c1ccc(O)c(O)c1)O[C@@H]1C[C@](O)(C(=O)O)C[C@@H](OC(=O)/C=C/c2ccc(O)c(O)c2)[C@H]1O | 0 | 0 | 24.2% | 6.67 | 0 | 8.33 | 25.5% | Non-Toxic | Non-Toxic | –
2 | C[C@@H]1O[C@@H](Oc2c(-c3ccc(O)cc3)oc3cc(O)cc(O)c3c2=O)[C@H](O)[C@H](O)[C@H]1OC(=O)/C=C/c1ccc(O)cc1 | 5.33 | 9.67 | 31.8% | 10.7 | 9.67 | 8.66 | 39.7% | Non-Toxic | Non-Toxic | zone of inhibition at 10 µg/disc [10]: 5 mm; zone of inhibition at 20 µg/disc [11]: 0 mm; zone of inhibition at 10 µg/disc [12]: 0 mm; zone of inhibition at 20 µg/disc [13]: 4.33 mm; zone of inhibition at 10 µg/disc [14]: 5 mm; zone of inhibition at 10 µg/disc [15]: 3 mm; zone of inhibition at 20 µg/disc [16]: 5 mm; zone of inhibition at 10 µg/disc [17]: 2.33 mm; zone of inhibition at 20 µg/disc [18]: 3.33 mm; zone of inhibition at 20 µg/disc [19]: 6.67 mm
3 | COC(=O)CC(O)(CC(=O)O)C(=O)O (stereo not drawn) | 5.67 | 0 | inactive | 10.7 | 0 | 10 | inactive | Non-Toxic | Non-Toxic | –
4 | COC(=O)CC(O)(CC(=O)OC)C(=O)OC | 0 | 6.67 | inactive | 11.3 | 0 | 11.3 | inactive | Non-Toxic | Non-Toxic | –
5 | C[C@@H]1O[C@@H](Oc2c(-c3cc(O)c(O)c(O)c3)oc3cc(O)cc(O)c3c2=O)[C@H](O)[C@H](O)[C@H]1O | 0 | 5 | 44.4% | 6.33 | 0 | 9.67 | 34.1% | Non-Toxic | Non-Toxic | –
6 | COc1cc(/C=C/C(=O)CC(=O)/C=C/c2ccc(O)c(OC)c2)ccc1O | – | – | 21.1% | – | – | – | 22.9% | – | – | –
7 | O=C1Cc2ccc(O)c(c2)-c2cc(ccc2O)C[C@@H](O)[C@@H](O)[C@@H](O)[C@H]1O (mixture of isomers) | 10.7 | 10 | 33.3% | 10.7 | 11.3 | 10.3 | 14.4% | Non-Toxic | Non-Toxic | MIC [20]: 10 µg; MIC [21]: 30 µg; zone of inhibition at 10 µg/disc [10]: 6.33 mm; zone of inhibition at 20 µg/disc [11]: 8.67 mm; zone of inhibition at 10 µg/disc [12]: 5 mm; zone of inhibition at 20 µg/disc [13]: 10 mm; zone of inhibition at 10 µg/disc [14]: 5.67 mm; zone of inhibition at 10 µg/disc [15]: 4.67 mm; zone of inhibition at 20 µg/disc [16]: 9.67 mm; zone of inhibition at 10 µg/disc [17]: 5.67 mm; zone of inhibition at 20 µg/disc [18]: 9.67 mm; MIC [22]: 5 µg; zone of inhibition at 20 µg/disc [19]: 10 mm; MIC [23]: 5 µg; MIC [24]: 10 µg
8 | O=C1/C=C/CCc2ccc(O[C@@H]3O[C@H](CO)[C@@H](O)[C@H](O)[C@H]3O)c(c2)-c2cc(ccc2O[C@H]2OC[C@H](O)[C@H](O)[C@H]2O)CC1 (mixture of isomers) | 5 | 4.67 | 12.6% | 10 | 0 | 10 | 18.1% | Non-Toxic | Non-Toxic | –
9 | C[C@@H]1O[C@@H](Oc2c(-c3ccc(O)cc3)oc3cc(O)cc(O)c3c2=O)[C@H](O)[C@H](O)[C@H]1O [AFZELIN] | 0 | 4 | 5.7% | 10.3 | 5 | 10 | 20.1% | Non-Toxic | Non-Toxic | –
10 | O=C(O)CC(O)(CC(=O)O)C(=O)O [CITRIC ACID] | 10 | 9.33 | inactive | 10.7 | 0 | 10.7 | inactive | Non-Toxic | Non-Toxic | –
